From PMC12416921 (RSC Medicinal Chemistry, 2025)
Where two headings read alike, the source gives them in different places.

Tested on: A549 human cancer cell line
Experiment: A549 differential cytotoxicity
Format: cell-based
Settings: for HCR (hypoxia cytotoxicity ratio): A549, oxic vs anoxic IC50, 4 h incubation then 48 h oxic exposure; for IC50: Homo sapiens
Procedure, shortened: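 A549 cells plated at 6000/well in MEM-alpha with 10% FBS and 0.02 mM 2′-deoxycytidine, attached 2 h. Anoxic arm in a Coy chamber with preconditioned medium and degassed plates; normoxic arm at 95% air/5% CO2. Final 50 μg mL−1 to 5 pg mL−1, duplicate wells. 4 h exposure, then 48 h aerobic without media change.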

[1] = A549, read-out: IC50 [anoxic] (μM) ± SEM
[2] = A549, read-out: IC50 [oxic] (μM) ± SEM

| SMILES | HCR (hypoxia cytotoxicity ratio) | IC50 [1] | IC50 [2] |
| --- | --- | --- | --- |
| COc1cc(C2=CCCc3c2ccc(OC)c3OCc2ccc([N+](=O)[O-])s2)cc(OC)c1OC [KGP24 (12), 2-(((2-Methoxy-5-(3,4,5-trimethoxyphenyl)-7,8-dihydronaphthalen-1-yl)oxy)methyl)-5-nitrothiophene] | 1.0 | 0.48 ± 0.04 µM | 0.46 ± 0.05 µM |
| COc1cc(C2=CCCc3c2ccc(OC)c3OC(C)c2ccc([N+](=O)[O-])s2)cc(OC)c1OC (stereo not drawn) [KGP25 (13), 2-(1-((2-Methoxy-5-(3,4,5-trimethoxyphenyl)-7,8-dihydronaphthalen-1-yl)oxy)ethyl)-5-nitrothiophene] | 11.0 | 0.25 ± 0.08 µM | 2.74 ± 1.13 µM |
| COc1cc(C2=CCCc3c2ccc(OC)c3OC(C)(C)c2ccc([N+](=O)[O-])s2)cc(OC)c1OC [KGP66 (14), 2-(2-((2-Methoxy-5-(3,4,5-trimethoxyphenyl)-7,8-dihydronaphthalen-1-yl)oxy)propan-2-yl)-5-nitrothiophene] | 2.6 | 0.05 ± 0.01 µM | 0.13 ± 0.06 µM |
| COc1cc(C2=CCCc3c2ccc(OC)c3OCc2cnc([N+](=O)[O-])n2C)cc(OC)c1OC [KGP105 (15), 5-(((2-Methoxy-5-(3,4,5-trimethoxyphenyl)-7,8-dihydronaphthalen-1-yl)oxy)methyl)-1-methyl-2-nitro-1H-imidazole] | 6.2 | 0.04 ± 0.003 µM | 0.25 ± 0.02 µM |
| COc1cc(C2=CCCc3c2ccc(OC)c3OC(C)c2cnc([N+](=O)[O-])n2C)cc(OC)c1OC (stereo not drawn) [KGP291 (16), 5-(1-((2-Methoxy-5-(3,4,5-trimethoxyphenyl)-7,8-dihydronaphthalen-1-yl)oxy)ethyl)-1-methyl-2-nitro-1H-imidazole] | 7.6 | 0.05 ± 0.004 µM | 0.38 ± 0.03 µM |
| COc1cc(C2=CCCCc3c2ccc(OC)c3OC(C)c2cnc([N+](=O)[O-])n2C)cc(OC)c1OC (stereo not drawn) [KGP292 (22), 5-(1-((3-Methoxy-9-(3,4,5-trimethoxyphenyl)-6,7-dihydro-5H-benzo[7]annulen-4-yl)oxy)ethyl)-1-methyl-2-nitro-1H-imidazole] | 4.8 | 0.14 ± 0.04 µM | 0.67 ± 0.13 µM |
| COc1cc(C2=CCCCc3c2ccc(OC)c3OCc2cnc([N+](=O)[O-])n2C)cc(OC)c1OC [KGP293 (21), 5-(((3-Methoxy-9-(3,4,5-trimethoxyphenyl)-6,7-dihydro-5H-benzo[7]annulen-4-yl)oxy)methyl)-1-methyl-2-nitro-1H-imidazole] | 9.0 | 0.04 ± 0.005 µM | 0.36 ± 0.02 µM |
| COc1cc(C2=CCCCc3c2ccc(OC)c3OC(C)c2ccc([N+](=O)[O-])s2)cc(OC)c1OC (stereo not drawn) [KGP304 (20), 2-(1-((3-Methoxy-9-(3,4,5-trimethoxyphenyl)-6,7-dihydro-5H-benzo[7]annulen-4-yl)oxy)ethyl)-5-nitrothiophene] | 6.0 | 0.38 ± 0.12 µM | 2.27 ± 1.01 µM |
| COc1cc(C2=CCCCc3c2ccc(OC)c3OCc2ccc([N+](=O)[O-])s2)cc(OC)c1OC [KGP305 (19), 2-(((3-Methoxy-9-(3,4,5-trimethoxyphenyl)-6,7-dihydro-5H-benzo[7]annulen-4-yl)oxy)methyl)-5-nitrothiophene] | 0.2 | 0.22 ± 0.09 µM | 0.05 ± 0.005 µM |
| COc1ccc2c(C(=O)c3cc(OC)c(OC)c(OC)c3)c(-c3ccc(OC)c(OCc4ccc([N+](=O)[O-])s4)c3)[nH]c2c1 [KGP311 (23), (6-Methoxy-2-(4-methoxy-3-((5-nitrothiophen-2-yl)methoxy)phenyl)-1H-indol-3-yl)(3,4,5-trimethoxyphenyl)methanone] | 79.7 | 0.07 ± 0.04 µM | 5.58 ± 3.59 µM |
| COc1ccc2c(C(=O)c3cc(OC)c(OC)c(OC)c3)c(-c3ccc(OC)c(OC(C)c4ccc([N+](=O)[O-])s4)c3)[nH]c2c1 (stereo not drawn) [KGP343 (24), (6-Methoxy-2-(4-methoxy-3-(1-(5-nitrothiophen-2-yl)ethoxy)phenyl)-1H-indol-3-yl)(3,4,5-trimethoxyphenyl)methanone] | 33.8 | 0.12 ± 0.06 µM | 4.06 ± 1.89 µM |
| COc1ccc2c(C(=O)c3cc(OC)c(OC)c(OC)c3)c(-c3ccc(OC)c(OC(C)(C)c4ccc([N+](=O)[O-])s4)c3)[nH]c2c1 [KGP354 (25), (6-Methoxy-2-(4-methoxy-3-((2-(5-nitrothiophen-2-yl)propan-2-yl)oxy)phenyl)-1H-indol-3-yl)(3,4,5-trimethoxyphenyl)methanone] | 79 | 0.07 ± 0.02 µM | 5.53 ± 2.22 µM |
| Nc1n[n+]([O-])c2ccccc2[n+]1[O-] [TPZ (1), tirapazamine, reference compound] | 8.9 | 7.1 µM | 63.5 µM |
